Measured values reported in ChEMBL document CHEMBL3861960, “Leoligin, the Major Lignan from Edelweiss (Leontopodium nivale subsp. alpinum), Promotes Cholesterol Efflux from THP-1 Macrophages” (J Nat Prod, 2016).
Activity calls are given as the source filed them. The calls are words filed in the database; no cut-off is given here.

Assays:
THP-1 [1] = assay: Effect on GOLGA5 protein expression in human THP1 cells at 10 uM after 24 hrs by proteome analysis relative to control; format: functional
Summary of the method: (§1)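 PMA-differentiated THP-1 macrophages given 10 μM compound or DMSO for 24 h, then lysed in TRIzol. Proteins reduced with DTT, alkylated with iodoacetamide, digested with trypsin (1:50 w/w) for 16 h at 30 °C. Biological replicates pooled, analysed by LC-MS/MS on an Orbitrap Velos Pro with a 4 h gradient, FDR ≤0.05. Only unique peptides used; log2 peptide ratios averaged per protein and tested by one-sample t test versus vehicle.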

THP-1 [2] = assay: Effect on PTPRC protein expression in human THP1 cells at 10 uM after 24 hrs by proteome analysis relative to control; format: functional; summary of the method: as §1
THP-1 [3] = assay: Effect on MGA protein expression in human THP1 cells at 10 uM after 24 hrs by proteome analysis relative to control; format: functional; summary of the method: as §1
THP-1 [4] = assay: Effect on SHMT1 protein expression in human THP1 cells at 10 uM after 24 hrs by proteome analysis relative to control; format: functional; summary of the method: as §1
THP-1 [5] = assay: Effect on MYL12A protein expression in human THP1 cells at 10 uM after 24 hrs by proteome analysis relative to control; format: functional; summary of the method: as §1
THP-1 [6] = assay: Effect on EVI2B protein expression in human THP1 cells at 10 uM after 24 hrs by proteome analysis relative to control; format: functional; summary of the method: as §1
THP-1 [7] = assay: Effect on CD44 protein expression in human THP1 cells at 10 uM after 24 hrs by proteome analysis relative to control; format: functional; summary of the method: as §1
THP-1 [8] = assay: Effect on DNAH9 protein expression in human THP1 cells at 10 uM after 24 hrs by proteome analysis relative to control; format: functional; summary of the method: as §1
THP-1 [9] = assay: Effect on CELSR3 protein expression in human THP1 cells at 10 uM after 24 hrs by proteome analysis relative to control; format: functional; summary of the method: as §1
THP-1 [10] = assay: Effect on MYL12B protein expression in human THP1 cells at 10 uM after 24 hrs by proteome analysis relative to control; format: functional; summary of the method: as §1
THP-1 [11] = assay: Effect on COMMD1 protein expression in human THP1 cells at 10 uM after 24 hrs by proteome analysis relative to control; format: functional; summary of the method: as §1
THP-1 [12] = assay: Effect on SDE2 protein expression in human THP1 cells at 10 uM after 24 hrs by proteome analysis relative to control; format: functional; summary of the method: as §1
[13] = Upregulation of ABCA1 mRNA expression in human THP1 cells at 10 uM after 24 hrs by qPCR method relative to control; format: functional, cell-based; conditions: THP-1
Summary of the method: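 THP-1 macrophages treated for 24 h with 10 μM compound, 10 μM pioglitazone or DMSO. Total RNA extracted and converted to cDNA; ABCA1 or ABCG1 measured by SYBR Green qPCR and expressed relative to 18S. Mean ± SD of four independent experiments; one-way ANOVA with Bonferroni test against DMSO.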

THP-1 [14] = assay: Effect on ATP13A3 protein expression in human THP1 cells at 10 uM after 24 hrs by proteome analysis relative to control; format: functional; summary of the method: as §1
THP-1 [15] = assay: Effect on P4HTM protein expression in human THP1 cells at 10 uM after 24 hrs by proteome analysis relative to control; format: functional; summary of the method: as §1
THP-1 [16] = assay: Effect on MCM9 protein expression in human THP1 cells at 10 uM after 24 hrs by proteome analysis relative to control; format: functional; summary of the method: as §1
THP-1 [17] = assay: Effect on SMO protein expression in human THP1 cells at 10 uM after 24 hrs by proteome analysis relative to control; format: functional; summary of the method: as §1
THP-1 [18] = assay: Effect on BHLHA15 protein expression in human THP1 cells at 10 uM after 24 hrs by proteome analysis relative to control; format: functional; summary of the method: as §1
THP-1 [19] = assay: Effect on DYNLL2 protein expression in human THP1 cells at 10 uM after 24 hrs by proteome analysis relative to control; format: functional; summary of the method: as §1
THP-1 [20] = assay: Effect on TOMM20 protein expression in human THP1 cells at 10 uM after 24 hrs by proteome analysis relative to control; format: functional; summary of the method: as §1
THP-1 [21] = assay: Effect on HIST2H2AC protein expression in human THP1 cells at 10 uM after 24 hrs by proteome analysis relative to control; format: functional; summary of the method: as §1
[22] = Upregulation of ABCG1 protein expression in human THP1 cells at 10 uM after 24 hrs by Western blot method; format: functional, cell-based; conditions: THP-1
Summary of the method: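 PMA-differentiated THP-1 macrophages (200 nM PMA, 72 h) exposed to 10 μM agent or DMSO vehicle for 24 h. Lysis in NP40 buffer with protease inhibitors, then Bradford protein assay. 20 μg protein run on SDS-PAGE, blotted to PVDF and probed with anti-ABCG1, β-actin as reference. ECL band densitometry from four independent experiments.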

THP-1 [23] = assay: Effect on TUBA1A protein expression in human THP1 cells at 10 uM after 24 hrs by proteome analysis relative to control; format: functional; summary of the method: as §1
THP-1 [24] = assay: Effect on RAB4A protein expression in human THP1 cells at 10 uM after 24 hrs by proteome analysis relative to control; format: functional; summary of the method: as §1
THP-1 [25] = assay: Effect on ART4 protein expression in human THP1 cells at 10 uM after 24 hrs by proteome analysis relative to control; format: functional; summary of the method: as §1
THP-1 [26] = assay: Effect on PLAUR protein expression in human THP1 cells at 10 uM after 24 hrs by proteome analysis relative to control; format: functional; summary of the method: as §1

C/C=C(/C)C(=O)OC[C@H]1[C@@H](Cc2ccc(OC)c(OC)c2)CO[C@@H]1c1ccc(OC)c(OC)c1
fold change (FC) (THP-1 [1]): 2.3
fold change (FC) (THP-1 [2]): 1.7
fold change (FC) (THP-1 [3]): 1.7
fold change (FC) (THP-1 [4]): 1.8
fold change (FC) (THP-1 [5]): 2.2
fold change (FC) (THP-1 [6]): 2.3
fold change (FC) (THP-1 [7]): 1.8
fold change (FC) (THP-1 [8]): 0.4
fold change (FC) (THP-1 [9]): 1.6
fold change (FC) (THP-1 [10]): 2
fold change (FC) (THP-1 [11]): 1.5
fold change (FC) (THP-1 [12]): 0.6
fold change (FC) [13]: 2.4
fold change (FC) (THP-1 [14]): 1.7
fold change (FC) (THP-1 [15]): 0.6
fold change (FC) (THP-1 [16]): 1.9
fold change (FC) (THP-1 [17]): 2.1
fold change (FC) (THP-1 [18]): 0.7
fold change (FC) (THP-1 [19]): 1.7
fold change (FC) (THP-1 [20]): 1.6
fold change (FC) (THP-1 [21]): 0.6
Activity [22]: Active
fold change (FC) (THP-1 [23]): 1.5
fold change (FC) (THP-1 [24]): 1.9
fold change (FC) (THP-1 [25]): 1.6
fold change (FC) (THP-1 [26]): 1.5
